Assay results taken from ChEMBL document CHEMBL4261634, “Design and optimization of 2,3-dihydrobenzo[b][1,4]dioxine propanoic acids as novel GPR40 agonists with improved pharmacokinetic and safety profiles” (Bioorg Med Chem, 2018).
Active and inactive are the calls of the source. The rule behind the calls is not given here.

Experiments:
[1] = Elimination half life in Sprague-Dawley rat at 3 mg/kg, po by LC-ESI-MS analysis; format: ADME, organism-based; conditions: in vivo, read-out: beta t1/2 (converted)
Procedure, shortened: (§1)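 SD rats dosed orally (3 or 10 mg/kg) or by intravenous injection (1 mg/kg). Plasma PK parameters derived per route: Cmax, AUC0-t, Tmax, t1/2 and F after oral dosing; CL, AUC0-t, MRT, t1/2 and Vdss after iv dosing. Mean ± SD from three independent experiments (n = 3).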

[2] = system: Salmonella typhimurium; experiment: Mutagenicity in Salmonella typhimurium by Ames test; format: toxicity, organism-based; conditions: salmonella enterica subsp. enterica serovar typhimurium
[3] = Volume of distribution at steady state in Sprague-Dawley rat at 1 mg/kg, iv by LC-ESI-MS analysis; format: ADME, organism-based; conditions: in vivo, read-out: Vdss; procedure, shortened: as §1
[4] = molecular target: T1, Cytochrome P450 2B6 (Homo sapiens, UniProt P20813); experiment: Inhibition of CYP2B6 (unknown origin); format: ADME
T1 sequence (P20813 whole entry): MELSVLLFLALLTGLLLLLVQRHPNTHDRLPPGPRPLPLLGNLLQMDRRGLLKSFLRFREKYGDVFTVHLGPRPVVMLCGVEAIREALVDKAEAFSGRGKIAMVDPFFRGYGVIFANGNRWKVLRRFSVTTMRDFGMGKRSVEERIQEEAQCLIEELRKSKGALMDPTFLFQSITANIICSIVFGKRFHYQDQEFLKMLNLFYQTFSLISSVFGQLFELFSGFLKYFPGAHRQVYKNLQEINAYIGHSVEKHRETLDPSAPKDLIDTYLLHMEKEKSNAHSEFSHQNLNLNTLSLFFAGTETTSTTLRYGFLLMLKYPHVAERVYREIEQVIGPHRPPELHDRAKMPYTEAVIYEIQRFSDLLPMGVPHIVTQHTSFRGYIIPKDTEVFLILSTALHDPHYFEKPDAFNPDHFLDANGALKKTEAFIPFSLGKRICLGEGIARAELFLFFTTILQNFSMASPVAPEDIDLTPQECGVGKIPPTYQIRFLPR

[5] = MRT in Sprague-Dawley rat at 1 mg/kg, iv by LC-ESI-MS analysis; format: ADME, organism-based; conditions: in vivo; procedure, shortened: as §1
[6] = system: Rattus norvegicus; experiment: Subacute toxicity in Sprague-Dawley rat assessed as effect on survival rate at 50 to 100 mg/kg, po administered once daily for 2 weeks; format: organism-based; conditions: in vivo, 336 h
Procedure, shortened: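 SD rats dosed orally once daily for two weeks at 50 mg/kg and 100 mg/kg. Subacute toxicity was assessed over the dosing period from survival rate, behaviour, food intake and organ coefficients.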

[7] = molecular target: Cytochrome P450 2C9 (Homo sapiens, UniProt P11712); experiment: Inhibition of CYP2C9 (unknown origin); format: ADME
[8] = Clearance in Sprague-Dawley rat at 1 mg/kg, iv by LC-ESI-MS analysis; format: ADME, organism-based; conditions: in vivo; procedure, shortened: as §1
[9] = molecular target: T2, Free fatty acid receptor 1 (Homo sapiens, UniProt O14842); experiment: Agonist activity at human GPR40 expressed in human HEK293 cells assessed as increase in intracellular calcium flux after 10 mins by fluorescence assay; format: functional, cell-based
Procedure, shortened: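 Human GPR40 activity read by calcium mobilization to give EC50. Mean ± SD, n = 3.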

[10] = AUC (0 to t) in Sprague-Dawley rat at 10 mg/kg, po by LC-ESI-MS analysis; format: ADME, organism-based; conditions: in vivo; procedure, shortened: as §1
[11] = molecular target: Voltage-gated inwardly rectifying potassium channel KCNH2 (Homo sapiens, UniProt Q12809); experiment: Inhibition of human ERG by patch-clamp assay
Procedure, shortened: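 hERG K+ channel inhibition measured by patch clamp to give IC50.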

[12] = molecular target: T3, Glucose-dependent insulinotropic receptor (Homo sapiens, UniProt Q8TDV5); experiment: Agonist activity at GPR119 (unknown origin); format: functional
T3 sequence (Q8TDV5 whole entry): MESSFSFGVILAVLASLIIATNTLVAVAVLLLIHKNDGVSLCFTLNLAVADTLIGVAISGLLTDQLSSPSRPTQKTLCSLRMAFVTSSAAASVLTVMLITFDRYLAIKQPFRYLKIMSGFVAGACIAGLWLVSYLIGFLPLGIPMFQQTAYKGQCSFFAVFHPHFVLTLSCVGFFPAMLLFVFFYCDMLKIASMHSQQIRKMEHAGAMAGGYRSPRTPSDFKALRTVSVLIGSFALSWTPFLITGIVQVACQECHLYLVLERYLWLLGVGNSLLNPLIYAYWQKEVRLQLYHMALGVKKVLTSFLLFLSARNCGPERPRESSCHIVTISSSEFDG

[13] = molecular target: T4, Free fatty acid receptor 4 (Homo sapiens) (UniProt Q5NUL3); experiment: Agonist activity at GPR120 (unknown origin) up to 100 uM; format: functional
T4 sequence (whole entry): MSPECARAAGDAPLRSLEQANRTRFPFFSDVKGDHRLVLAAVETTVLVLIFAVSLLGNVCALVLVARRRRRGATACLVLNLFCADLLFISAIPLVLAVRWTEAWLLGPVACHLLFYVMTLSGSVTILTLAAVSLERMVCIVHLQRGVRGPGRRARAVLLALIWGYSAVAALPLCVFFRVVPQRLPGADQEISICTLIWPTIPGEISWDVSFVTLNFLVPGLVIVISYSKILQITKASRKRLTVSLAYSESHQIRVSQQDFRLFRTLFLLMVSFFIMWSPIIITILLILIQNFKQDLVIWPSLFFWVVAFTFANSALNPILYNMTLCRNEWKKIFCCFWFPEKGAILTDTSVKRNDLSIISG

[14] = system: Rattus norvegicus; experiment: Antidiabetic activity in Sprague-Dawley rat assessed as reduction in blood glucose AUC (0 to 120 mins) at 10 to 20 mg/kg, po administered 60 mins prior to glucose challenge by OGTT; format: functional, organism-based
Procedure, shortened: (§2)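 OGTT in SD rats: compound given orally 60 min before a 3.0 g/kg glucose challenge. Blood glucose followed over time, and AUC0-60min or AUC0-120min calculated versus vehicle group. Mean ± SD, n = 8.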

[15] = system: Rattus norvegicus; experiment: Antidiabetic activity in Sprague-Dawley rat assessed as reduction in blood glucose excursion at 10 to 20 mg/kg, po administered 60 mins prior to glucose challenge by OGTT; format: functional, organism-based; procedure, shortened: as §2
[16] = AUC (0 to t) in Sprague-Dawley rat at 1 mg/kg, iv by LC-ESI-MS analysis; format: ADME, organism-based; conditions: in vivo; procedure, shortened: as §1
[17] = molecular target: T2, Free fatty acid receptor 1; experiment: Agonist activity at human GPR40 expressed in human HEK293 cells assessed as increase in intracellular calcium flux after 10 mins by fluorescence assay relative to linoleic acid; format: functional, cell-based
Procedure, shortened: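 Human GPR40 activity read by calcium mobilization to give EC50. Emax expressed relative to linoleic acid as 100%. Mean ± SD, n = 3.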

[18] = molecular target: ATP-binding cassette sub-family C member 2 (Homo sapiens, UniProt Q92887); experiment: Inhibition of human MRP2
[19] = Oral bioavailability in Sprague-Dawley rat at 3 mg/kg by LC-ESI-MS analysis; format: ADME, organism-based; conditions: in vivo; procedure, shortened: as §1
[20] = system: Hepatocyte; experiment: Toxicity in sandwich-cultured Sprague-Dawley rat hepatocytes assessed as inhibition of hepatobiliary transport by measuring biliary excretion index at 5 to 40 uM after 15 mins in presence of d8-TCA by LC-MS/MS analysis; format: cell-based; conditions: 0.25 h
Procedure, shortened: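 Sandwich-cultured rat hepatocytes incubated with compound and d8-TCA in standard (Ca2+-containing) or Ca2+-free buffer. Cellular d8-TCA measured, and the biliary excretion index calculated as the fraction of accumulated bile acid excreted into bile. Mean of three independent experiments.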

T2 sequence (O14842 whole entry): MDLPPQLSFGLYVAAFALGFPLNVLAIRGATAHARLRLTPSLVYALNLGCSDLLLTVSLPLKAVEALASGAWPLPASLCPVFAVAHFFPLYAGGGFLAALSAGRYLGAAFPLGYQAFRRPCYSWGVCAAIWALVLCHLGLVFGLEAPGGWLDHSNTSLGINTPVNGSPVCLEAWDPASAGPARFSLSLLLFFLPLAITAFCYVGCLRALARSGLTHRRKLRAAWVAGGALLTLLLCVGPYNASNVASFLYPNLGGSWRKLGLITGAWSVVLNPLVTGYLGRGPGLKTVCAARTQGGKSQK
Chain of Cytochrome P450 2C9 (P11712 whole entry): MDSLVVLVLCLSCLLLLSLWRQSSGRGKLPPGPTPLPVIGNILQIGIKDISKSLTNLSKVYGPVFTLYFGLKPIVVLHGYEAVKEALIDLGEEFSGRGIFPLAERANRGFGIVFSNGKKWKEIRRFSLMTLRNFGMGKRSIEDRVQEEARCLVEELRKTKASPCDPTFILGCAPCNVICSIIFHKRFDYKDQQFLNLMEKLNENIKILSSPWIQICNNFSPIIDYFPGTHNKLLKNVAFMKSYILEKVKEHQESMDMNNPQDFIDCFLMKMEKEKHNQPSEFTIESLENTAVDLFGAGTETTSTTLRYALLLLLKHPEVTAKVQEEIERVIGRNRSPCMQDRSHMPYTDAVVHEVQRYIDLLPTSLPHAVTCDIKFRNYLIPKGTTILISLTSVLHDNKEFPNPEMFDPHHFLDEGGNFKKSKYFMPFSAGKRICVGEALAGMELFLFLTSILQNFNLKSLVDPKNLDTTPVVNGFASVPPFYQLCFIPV
Chain of Voltage-gated inwardly rectifying potassium channel KCNH2 (Q12809 whole entry): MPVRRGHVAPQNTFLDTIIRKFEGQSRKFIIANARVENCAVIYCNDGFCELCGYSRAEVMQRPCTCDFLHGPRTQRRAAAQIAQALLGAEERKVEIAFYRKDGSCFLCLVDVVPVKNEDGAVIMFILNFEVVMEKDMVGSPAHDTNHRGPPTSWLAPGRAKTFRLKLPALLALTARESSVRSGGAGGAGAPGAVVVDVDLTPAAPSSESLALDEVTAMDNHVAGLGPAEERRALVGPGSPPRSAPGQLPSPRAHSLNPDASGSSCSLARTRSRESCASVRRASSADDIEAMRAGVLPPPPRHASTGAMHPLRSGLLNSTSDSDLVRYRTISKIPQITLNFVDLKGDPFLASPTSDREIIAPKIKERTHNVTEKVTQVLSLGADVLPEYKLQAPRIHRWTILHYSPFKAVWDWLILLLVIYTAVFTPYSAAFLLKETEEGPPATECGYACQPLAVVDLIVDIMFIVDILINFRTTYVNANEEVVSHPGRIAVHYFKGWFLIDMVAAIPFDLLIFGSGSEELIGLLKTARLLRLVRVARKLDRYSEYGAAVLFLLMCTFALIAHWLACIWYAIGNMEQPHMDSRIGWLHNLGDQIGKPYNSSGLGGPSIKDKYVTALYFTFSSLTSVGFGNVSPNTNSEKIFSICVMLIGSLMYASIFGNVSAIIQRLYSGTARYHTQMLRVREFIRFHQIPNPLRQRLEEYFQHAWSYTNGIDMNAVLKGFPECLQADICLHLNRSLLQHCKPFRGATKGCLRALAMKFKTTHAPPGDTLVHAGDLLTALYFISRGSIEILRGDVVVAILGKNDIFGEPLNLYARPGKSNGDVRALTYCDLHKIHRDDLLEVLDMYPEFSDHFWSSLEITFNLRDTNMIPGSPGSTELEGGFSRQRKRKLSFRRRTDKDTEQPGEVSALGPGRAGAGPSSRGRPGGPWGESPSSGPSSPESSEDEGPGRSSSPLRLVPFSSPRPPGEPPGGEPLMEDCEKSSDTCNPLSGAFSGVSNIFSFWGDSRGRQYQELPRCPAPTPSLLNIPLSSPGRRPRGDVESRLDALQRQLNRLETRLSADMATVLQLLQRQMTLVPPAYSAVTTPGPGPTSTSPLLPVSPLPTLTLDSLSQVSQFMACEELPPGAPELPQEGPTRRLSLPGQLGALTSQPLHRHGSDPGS
Chain of ATP-binding cassette sub-family C member 2 (Q92887 whole entry): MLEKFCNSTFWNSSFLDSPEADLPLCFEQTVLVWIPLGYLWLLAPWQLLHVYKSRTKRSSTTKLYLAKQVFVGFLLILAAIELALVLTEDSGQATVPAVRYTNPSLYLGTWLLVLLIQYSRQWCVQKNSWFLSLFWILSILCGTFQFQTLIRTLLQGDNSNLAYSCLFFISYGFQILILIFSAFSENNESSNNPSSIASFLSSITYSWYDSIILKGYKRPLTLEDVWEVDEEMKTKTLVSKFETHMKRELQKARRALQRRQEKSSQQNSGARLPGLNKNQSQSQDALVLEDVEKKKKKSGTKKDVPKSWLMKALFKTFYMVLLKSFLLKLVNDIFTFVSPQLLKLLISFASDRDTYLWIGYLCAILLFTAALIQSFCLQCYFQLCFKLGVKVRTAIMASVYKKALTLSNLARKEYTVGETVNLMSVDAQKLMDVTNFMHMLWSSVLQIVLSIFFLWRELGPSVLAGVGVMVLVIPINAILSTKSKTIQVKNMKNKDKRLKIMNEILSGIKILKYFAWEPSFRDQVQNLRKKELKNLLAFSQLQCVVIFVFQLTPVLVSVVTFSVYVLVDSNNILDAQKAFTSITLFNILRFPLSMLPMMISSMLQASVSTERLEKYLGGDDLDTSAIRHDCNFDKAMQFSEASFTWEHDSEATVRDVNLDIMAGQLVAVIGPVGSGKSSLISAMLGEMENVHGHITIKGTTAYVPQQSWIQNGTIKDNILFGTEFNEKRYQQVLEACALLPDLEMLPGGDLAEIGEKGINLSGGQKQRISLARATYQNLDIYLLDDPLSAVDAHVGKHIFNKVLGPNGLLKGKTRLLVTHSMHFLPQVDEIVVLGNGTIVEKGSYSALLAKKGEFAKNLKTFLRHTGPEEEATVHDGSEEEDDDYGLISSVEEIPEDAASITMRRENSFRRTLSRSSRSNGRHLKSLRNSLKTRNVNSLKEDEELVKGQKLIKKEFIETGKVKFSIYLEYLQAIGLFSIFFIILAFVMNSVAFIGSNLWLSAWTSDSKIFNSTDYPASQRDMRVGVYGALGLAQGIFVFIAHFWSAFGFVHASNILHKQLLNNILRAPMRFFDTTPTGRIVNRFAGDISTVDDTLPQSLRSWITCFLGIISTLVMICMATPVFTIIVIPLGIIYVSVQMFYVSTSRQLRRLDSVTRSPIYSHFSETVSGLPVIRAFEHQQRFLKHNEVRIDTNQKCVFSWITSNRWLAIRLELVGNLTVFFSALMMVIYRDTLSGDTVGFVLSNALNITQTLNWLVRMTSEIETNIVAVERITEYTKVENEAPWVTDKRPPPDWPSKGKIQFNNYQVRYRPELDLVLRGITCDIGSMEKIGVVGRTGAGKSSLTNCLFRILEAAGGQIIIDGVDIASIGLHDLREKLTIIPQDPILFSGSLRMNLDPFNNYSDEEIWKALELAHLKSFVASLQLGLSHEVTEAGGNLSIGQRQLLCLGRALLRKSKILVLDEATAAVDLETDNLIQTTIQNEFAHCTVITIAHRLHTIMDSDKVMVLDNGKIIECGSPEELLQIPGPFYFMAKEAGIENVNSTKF

For `CC#C[C@@H](CC(=O)O)c1ccc(OC[C@H]2COc3ccc(Cl)cc3O2)cc1`, the half-life [1] was 16.1 h, the Activity [2] was “Non-Toxic” and the Vd [3] was 0.182 L/kg. For the same compound, the IC50 [4] was 84.7 µM, the MRT [5] was 17.9 h and the Activity [6] was “Non-Toxic”. The IC50 [7] was 60.5 µM, the clearance [8] was 0.17 mL/min/kg and the EC50 [9] was 0.05 µM. For the same compound, the AUC(0-t) [10] was 656 µg·h/mL, the IC50 [11] was over 40 µM and the EC50 [12] was over 100 µM. The Activity [13] was “inactive”, the Activity [14] was “Active” and the Activity [15] was “Active”. For the same compound, the AUC(0-t) [16] was 71.4 µg·h/mL, the Emax [17] was 86% and the IC50 [18] was over 100 µM. The bioavailability [19] was 65.5% and the Activity [20] was “Non-Toxic”.
